Activity calls are given as the source filed them. No cut-off for these calls is given here.
Legend:
[1] = target: Tyrosine-protein kinase TXK (Homo sapiens) (UniProt P42681); assay: Inhibition of human TXK at 1 uM using RBER-CHKtide as substrate in presence of 33P-ATP by ProQinase assay
[2] = target: Dual specificity protein kinase TTK (Homo sapiens) (UniProt P33981); assay: Inhibition of human TTK at 1 uM using RBER-CHKtide as substrate in presence of 33P-ATP by ProQinase assay
[3] = target: Serine/threonine-protein kinase ULK1 (Homo sapiens) (UniProt O75385); assay: Inhibition of recombinant human ULK1 (2 to 1050 residues) expressed in baculovirus infected Sf21 cells assessed as remaining activity at 1 uM using MBP as substrate incubated for 30 mins in presence of [gamma-33P]ATP by filter binding method relative to control
[4] = target: Serine/threonine-protein kinase NLK (Homo sapiens) (UniProt Q9UBE8); assay: Inhibition of human NLK at 1 uM using RBER-GSK3 as substrate in presence of 33P-ATP by ProQinase assay
[5] = target: Activin receptor type-1-like (Homo sapiens) (UniProt P37023); assay: Inhibition of human ACVRL1 at 1 uM using casein as substrate in presence of 33P-ATP by ProQinase assay
[6] = target: Mitogen-activated protein kinase kinase kinase kinase 5 (Homo sapiens) (UniProt Q9Y4K4); assay: Inhibition of MAP4K5 (unknown origin) assessed as remaining activity at 1 uM relative to control
In short: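 Dundee panel of 140 protein kinases, tested at a single 1 μM concentration. Each assay was run in triplicate. Remaining activity is expressed relative to a control reaction without inhibitor, as mean ± S.D. Conditions for each kinase were those of the screening centre.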

[7] = target: Mitogen-activated protein kinase kinase kinase 10 (Homo sapiens) (UniProt Q02779); assay: Inhibition of human MAP3K10 at 1 uM using histon H2B as substrate in presence of 33P-ATP by ProQinase assay
[8] = target: Tyrosine-protein kinase ZAP-70 (Homo sapiens) (UniProt P43403); assay: Inhibition of recombinant human N-terminal His6-tagged ZAP70 (1 to 619 residues) expressed in baculovirus infected Sf21 cells assessed as remaining activity at 1 uM using Poly(Glu,Tyr) as substrate incubated for 30 mins in presence of [gamma-33P]ATP by filter binding method relative to control
[9] = target: Calcium/calmodulin-dependent protein kinase type 1 (Homo sapiens) (UniProt Q14012); assay: Inhibition of recombinant human N-terminal GST-tagged CAMK1alpha (2 to 369 residues) expressed in Escherichia coli assessed as remaining activity at 1 uM using YLRRRLSDSNF as substrate incubated for 30 mins in presence of [gamma-33P]ATP by filter binding method relative to control
[10] = target: Mitogen-activated protein kinase kinase kinase 2 (Homo sapiens) (UniProt Q9Y2U5); assay: Inhibition of human MEKK2 at 1 uM using casein as substrate in presence of 33P-ATP by ProQinase assay
[11] = target: Maternal embryonic leucine zipper kinase (Homo sapiens) (UniProt Q14680); assay: Inhibition of human MELK at 1 uM using RBER-CHKtide as substrate in presence of 33P-ATP by ProQinase assay
[12] = target: NT-3 growth factor receptor (Homo sapiens) (UniProt Q16288); assay: Inhibition of human TRKC at 1 uM using polyEy as substrate in presence of 33P-ATP by ProQinase assay
[13] = target: Fibroblast growth factor receptor 2 (Homo sapiens) (UniProt P21802); assay: Inhibition of human FGFR2 at 1 uM using polyEY as substrate in presence of 33P-ATP by ProQinase assay
[14] = target: Aurora kinase B (Homo sapiens) (UniProt Q96GD4); assay: Inhibition of human AuroraB at 1 uM using bio-4xCHKT as substrate in presence of 33P-ATP by ProQinase assay
[15] = target: Serine/threonine-protein kinase Nek6 (Homo sapiens) (UniProt Q9HC98); assay: Inhibition of recombinant human His6-tagged NEK6 (8 to 313 residues) expressed in baculovirus infected Sf21 cells assessed as remaining activity at 1 uM using FLAKSFGSPNRAYKK as substrate incubated for 30 mins in presence of [gamma-33P]ATP by filter binding method relative to control
[16] = target: PI3-kinase p110-delta/p85-alpha (Homo sapiens, UniProt O00329); assay: Inhibition of human PIK3CD/PIK3R1 using PIP2/PS as substrate by ADP-Glo assay; format: protein-complex assay
[17] = target: Serine/threonine-protein kinase 26 (Homo sapiens) (UniProt Q9P289); assay: Inhibition of recombinant human N-terminal His6-tagged MST4 (1 to 416 residues) expressed in baculovirus infected Sf21 cells assessed as remaining activity at 1 uM using MBP as substrate incubated for 30 mins in presence of [gamma-33P]ATP by filter binding method relative to control
[18] = target: Protein kinase C alpha type (Homo sapiens) (UniProt P17252); assay: Inhibition of recombinant human N-terminal GST-tagged PKCA (2 to 351 residues) expressed in Escherichia coli assessed as remaining activity at 1 uM using kKemptide as substrate incubated for 30 mins in presence of [gamma-33P]ATP by filter binding method relative to control
[19] = target: Bone morphogenetic protein receptor type-1A (Homo sapiens) (UniProt P36894); assay: Inhibition of human BMPR1A at 1 uM using casein as substrate in presence of 33P-ATP by ProQinase assay
[20] = target: Receptor tyrosine-protein kinase erbB-2 (Homo sapiens) (UniProt P04626); assay: Inhibition of human ERBB2 at 1 uM using polyEY as substrate in presence of 33P-ATP by ProQinase assay
[21] = target: RAC-beta serine/threonine-protein kinase (Homo sapiens) (UniProt P31751); assay: Inhibition of human AKT2 at 1 uM using RBER-GSK3 as substrate in presence of 33P-ATP by ProQinase assay
[22] = target: Activated CDC42 kinase 1 (Homo sapiens) (UniProt Q07912); assay: Inhibition of human ACK1 at 1 uM using polyEy as substrate in presence of 33P-ATP by ProQinase assay
[23] = target: Interferon-induced, double-stranded RNA-activated protein kinase (Homo sapiens) (UniProt P19525); assay: Inhibition of human EIF2AK2 at 1 uM using RB-CTF as substrate in presence of 33P-ATP by ProQinase assay
[24] = target: Tau-tubulin kinase 2 (Homo sapiens) (UniProt Q6IQ55); assay: Inhibition of recombinant human TTBK2 (1 to 450 residues) expressed in baculovirus infected Sf21 cells assessed as remaining activity at 1 uM using RRKDLHDDEEDEAMSITA as substrate incubated for 30 mins in presence of [gamma-33P]ATP by filter binding method relative to control
[25] = target: Casein kinase II subunit alpha' (Homo sapiens) (UniProt P19784); assay: Inhibition of human CK2alpha2 at 1 uM using casein as substrate in presence of 33P-ATP by ProQinase assay
Casein kinase II subunit alpha' (Homo sapiens), sequence (P19784 whole entry, looked up): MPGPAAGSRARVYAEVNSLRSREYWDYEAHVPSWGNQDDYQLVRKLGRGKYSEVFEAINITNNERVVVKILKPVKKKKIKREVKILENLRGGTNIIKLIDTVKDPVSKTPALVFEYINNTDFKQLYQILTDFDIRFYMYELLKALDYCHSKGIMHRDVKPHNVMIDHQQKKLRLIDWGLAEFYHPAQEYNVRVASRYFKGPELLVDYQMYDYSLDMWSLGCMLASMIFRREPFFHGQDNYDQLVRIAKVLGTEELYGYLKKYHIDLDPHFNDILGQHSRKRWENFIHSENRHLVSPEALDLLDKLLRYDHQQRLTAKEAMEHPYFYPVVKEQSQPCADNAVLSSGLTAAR

Interferon-induced, double-stranded RNA-activated protein kinase (Homo sapiens), sequence (P19525 whole entry, the tested form may be a part): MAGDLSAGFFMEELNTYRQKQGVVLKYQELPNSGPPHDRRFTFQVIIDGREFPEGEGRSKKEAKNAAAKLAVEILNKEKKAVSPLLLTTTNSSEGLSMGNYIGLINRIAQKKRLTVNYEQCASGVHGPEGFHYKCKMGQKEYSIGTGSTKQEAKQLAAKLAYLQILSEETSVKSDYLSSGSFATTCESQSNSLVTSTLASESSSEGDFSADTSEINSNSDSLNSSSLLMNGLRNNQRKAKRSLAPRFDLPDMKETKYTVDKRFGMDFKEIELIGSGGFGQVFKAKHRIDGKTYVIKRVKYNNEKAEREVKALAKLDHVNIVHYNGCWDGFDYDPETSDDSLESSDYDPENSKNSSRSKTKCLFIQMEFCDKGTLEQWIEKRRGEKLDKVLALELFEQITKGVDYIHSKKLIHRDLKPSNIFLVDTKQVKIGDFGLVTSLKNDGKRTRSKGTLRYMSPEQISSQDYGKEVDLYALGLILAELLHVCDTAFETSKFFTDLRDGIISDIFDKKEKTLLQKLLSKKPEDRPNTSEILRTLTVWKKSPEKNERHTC
Serine/threonine-protein kinase 26 (Homo sapiens), sequence (Q9P289 2-416 limits assumed): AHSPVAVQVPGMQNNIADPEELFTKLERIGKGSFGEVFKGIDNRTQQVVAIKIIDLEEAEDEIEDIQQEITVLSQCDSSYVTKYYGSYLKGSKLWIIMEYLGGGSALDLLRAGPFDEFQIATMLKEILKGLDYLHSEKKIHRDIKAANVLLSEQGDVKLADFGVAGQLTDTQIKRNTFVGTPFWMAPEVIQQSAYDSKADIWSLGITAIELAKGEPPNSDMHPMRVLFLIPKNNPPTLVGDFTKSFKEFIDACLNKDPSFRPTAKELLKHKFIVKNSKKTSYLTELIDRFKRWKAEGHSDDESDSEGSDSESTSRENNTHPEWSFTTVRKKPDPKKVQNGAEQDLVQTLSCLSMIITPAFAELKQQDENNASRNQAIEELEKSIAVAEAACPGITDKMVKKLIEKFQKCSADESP
Tyrosine-protein kinase TXK (Homo sapiens), sequence (P42681 whole entry): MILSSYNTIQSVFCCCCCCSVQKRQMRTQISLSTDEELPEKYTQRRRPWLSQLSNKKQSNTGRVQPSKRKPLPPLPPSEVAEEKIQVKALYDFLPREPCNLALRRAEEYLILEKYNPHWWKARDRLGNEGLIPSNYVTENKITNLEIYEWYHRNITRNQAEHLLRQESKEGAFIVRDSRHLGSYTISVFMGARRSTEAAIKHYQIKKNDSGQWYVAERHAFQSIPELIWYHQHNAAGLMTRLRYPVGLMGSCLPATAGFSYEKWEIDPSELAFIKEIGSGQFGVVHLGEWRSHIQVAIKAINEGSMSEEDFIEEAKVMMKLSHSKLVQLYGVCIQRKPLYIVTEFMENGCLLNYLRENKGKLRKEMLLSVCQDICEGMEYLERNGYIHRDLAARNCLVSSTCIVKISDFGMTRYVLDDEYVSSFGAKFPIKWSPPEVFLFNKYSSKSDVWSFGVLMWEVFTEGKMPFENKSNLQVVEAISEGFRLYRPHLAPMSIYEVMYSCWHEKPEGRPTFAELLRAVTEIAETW
Maternal embryonic leucine zipper kinase (Homo sapiens), sequence (Q14680 whole entry, looked up): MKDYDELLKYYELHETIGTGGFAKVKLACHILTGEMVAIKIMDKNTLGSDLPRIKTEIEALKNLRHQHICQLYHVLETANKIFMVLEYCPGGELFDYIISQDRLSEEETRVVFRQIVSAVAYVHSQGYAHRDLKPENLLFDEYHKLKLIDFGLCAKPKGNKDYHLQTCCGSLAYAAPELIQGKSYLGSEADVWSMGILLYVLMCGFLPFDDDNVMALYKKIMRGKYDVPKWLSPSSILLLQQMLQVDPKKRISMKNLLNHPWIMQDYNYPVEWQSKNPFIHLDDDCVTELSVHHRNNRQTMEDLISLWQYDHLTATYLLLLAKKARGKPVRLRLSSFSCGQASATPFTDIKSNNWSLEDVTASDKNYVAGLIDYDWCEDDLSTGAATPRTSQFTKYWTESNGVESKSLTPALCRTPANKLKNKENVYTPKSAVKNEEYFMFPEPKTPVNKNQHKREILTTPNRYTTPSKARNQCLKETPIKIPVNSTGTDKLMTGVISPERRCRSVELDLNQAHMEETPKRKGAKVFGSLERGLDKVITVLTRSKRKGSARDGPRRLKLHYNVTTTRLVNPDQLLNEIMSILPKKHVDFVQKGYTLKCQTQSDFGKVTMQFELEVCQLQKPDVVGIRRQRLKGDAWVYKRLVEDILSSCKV
Mitogen-activated protein kinase kinase kinase 10 (Homo sapiens), sequence (Q02779 whole entry, looked up, the tested form may be a part): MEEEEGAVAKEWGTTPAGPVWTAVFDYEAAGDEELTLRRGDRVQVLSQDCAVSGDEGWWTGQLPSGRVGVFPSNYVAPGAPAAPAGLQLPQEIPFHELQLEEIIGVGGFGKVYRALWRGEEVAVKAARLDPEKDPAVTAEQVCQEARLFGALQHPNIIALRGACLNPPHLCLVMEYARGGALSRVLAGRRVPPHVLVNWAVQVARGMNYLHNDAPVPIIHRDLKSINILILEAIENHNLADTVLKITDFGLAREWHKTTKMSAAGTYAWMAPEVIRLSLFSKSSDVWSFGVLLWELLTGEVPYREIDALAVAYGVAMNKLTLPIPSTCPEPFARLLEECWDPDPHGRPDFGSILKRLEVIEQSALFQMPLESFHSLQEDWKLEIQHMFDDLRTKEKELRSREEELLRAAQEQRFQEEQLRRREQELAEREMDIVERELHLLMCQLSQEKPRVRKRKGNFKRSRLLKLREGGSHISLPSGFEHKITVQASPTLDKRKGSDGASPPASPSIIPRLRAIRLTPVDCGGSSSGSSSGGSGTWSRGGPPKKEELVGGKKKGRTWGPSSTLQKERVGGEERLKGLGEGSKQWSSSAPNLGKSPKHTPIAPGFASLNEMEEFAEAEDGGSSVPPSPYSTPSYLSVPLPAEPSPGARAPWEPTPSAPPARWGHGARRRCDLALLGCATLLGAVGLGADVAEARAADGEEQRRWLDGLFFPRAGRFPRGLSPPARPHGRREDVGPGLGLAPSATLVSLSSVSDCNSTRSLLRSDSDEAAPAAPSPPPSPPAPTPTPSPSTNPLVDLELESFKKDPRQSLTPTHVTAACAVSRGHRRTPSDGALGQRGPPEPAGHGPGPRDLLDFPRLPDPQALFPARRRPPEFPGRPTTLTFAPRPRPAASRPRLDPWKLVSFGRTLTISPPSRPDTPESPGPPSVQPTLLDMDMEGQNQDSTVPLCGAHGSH
Serine/threonine-protein kinase Nek6 (Homo sapiens), sequence (Q9HC98 whole entry, the tested form may be a part): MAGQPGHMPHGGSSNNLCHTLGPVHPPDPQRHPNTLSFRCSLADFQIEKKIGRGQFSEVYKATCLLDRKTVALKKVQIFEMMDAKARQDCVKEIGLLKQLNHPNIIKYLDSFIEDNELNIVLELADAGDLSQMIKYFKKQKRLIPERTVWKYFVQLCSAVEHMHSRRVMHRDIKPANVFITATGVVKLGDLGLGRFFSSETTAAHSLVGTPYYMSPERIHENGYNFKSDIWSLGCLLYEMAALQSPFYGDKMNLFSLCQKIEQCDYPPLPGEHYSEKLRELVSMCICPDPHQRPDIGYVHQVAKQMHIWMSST
Fibroblast growth factor receptor 2 (Homo sapiens), sequence (P21802 22-821 limits assumed): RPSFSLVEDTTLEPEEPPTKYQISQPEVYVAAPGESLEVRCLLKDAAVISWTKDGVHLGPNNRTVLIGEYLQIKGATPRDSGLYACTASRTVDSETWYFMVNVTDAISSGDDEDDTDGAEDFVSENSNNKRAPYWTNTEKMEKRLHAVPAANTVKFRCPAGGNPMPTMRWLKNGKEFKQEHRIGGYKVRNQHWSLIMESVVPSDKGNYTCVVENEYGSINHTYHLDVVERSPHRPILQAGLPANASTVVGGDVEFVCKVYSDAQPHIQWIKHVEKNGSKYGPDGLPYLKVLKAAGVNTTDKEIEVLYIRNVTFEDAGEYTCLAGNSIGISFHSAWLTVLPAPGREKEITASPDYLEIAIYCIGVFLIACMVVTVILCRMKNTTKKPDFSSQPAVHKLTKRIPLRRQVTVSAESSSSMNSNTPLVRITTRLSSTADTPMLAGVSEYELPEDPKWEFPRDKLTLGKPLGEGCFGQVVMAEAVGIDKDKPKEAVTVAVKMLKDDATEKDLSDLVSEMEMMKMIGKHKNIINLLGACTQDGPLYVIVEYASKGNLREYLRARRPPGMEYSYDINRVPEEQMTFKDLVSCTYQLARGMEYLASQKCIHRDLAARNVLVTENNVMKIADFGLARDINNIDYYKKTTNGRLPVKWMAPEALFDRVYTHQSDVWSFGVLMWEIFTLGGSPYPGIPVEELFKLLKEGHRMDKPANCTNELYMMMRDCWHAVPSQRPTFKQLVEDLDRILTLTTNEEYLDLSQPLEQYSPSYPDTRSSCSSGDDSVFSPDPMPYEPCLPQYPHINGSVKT
Calcium/calmodulin-dependent protein kinase type 1 (Homo sapiens), sequence (Q14012 whole entry, looked up, the tested form may be a part): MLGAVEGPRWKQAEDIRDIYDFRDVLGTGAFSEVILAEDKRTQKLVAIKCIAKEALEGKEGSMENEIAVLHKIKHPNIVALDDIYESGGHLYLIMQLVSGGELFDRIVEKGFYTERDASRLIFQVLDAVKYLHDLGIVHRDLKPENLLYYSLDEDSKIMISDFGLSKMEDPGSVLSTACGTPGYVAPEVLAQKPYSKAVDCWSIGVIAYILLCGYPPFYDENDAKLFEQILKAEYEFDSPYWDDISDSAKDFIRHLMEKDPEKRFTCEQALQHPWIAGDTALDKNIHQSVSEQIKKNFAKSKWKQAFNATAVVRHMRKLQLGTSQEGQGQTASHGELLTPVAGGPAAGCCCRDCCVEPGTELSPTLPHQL

CC(C)(O)CNc1ncc(-c2ccnc(Nc3ccnc(Cl)c3)n2)c(CC2CC2)n1 was tested, and the inhibition [1] was “inactive”, the inhibition [2] was “inactive” and the Activity [3] was 98%. The inhibition [4] was “inactive”, the inhibition [5] was “inactive” and the Activity [6] was 105%. For the same compound, the inhibition [7] was “inactive”, the Activity [8] was 110% and the Activity [9] was 116%. The inhibition [10] was “inactive”, the inhibition [11] was “inactive” and the inhibition [12] was “inactive”. The inhibition [13] was “inactive”, the inhibition [14] was “inactive” and the Activity [15] was 98%. For the same compound, the IC50 [16] was greater than 10 µM, the Activity [17] was 108% and the Activity [18] was 112%. The inhibition [19] was “inactive”, the inhibition [20] was “inactive” and the inhibition [21] was “inactive”. The inhibition [22] was “inactive”, the inhibition [23] was “inactive” and the Activity [24] was 88%. The inhibition [25] was “inactive”.
